In ChEMBL document CHEMBL5356984 (RSC Med Chem, 2023):
Calls of active or inactive are those of the source. The calls are words filed in the database; no cut-off is given here.

What was measured:
[1] = tested on: SK-BR-3; experiment: Induction of apoptosis in human SK-BR-3 cells assessed as necrotic cells at 10 uM incubated for 36 hrs by Annexin V/PI staining based flow cytometry (reference value: 1.89 %); assay type: functional
[2] = tested on: MCF7; experiment: Induction of apoptosis in human MCF7 cells assessed as increase in cleaved pro-caspase-8 level at 10 to 20 uM incubated for 48 hrs by Western blot analysis; assay type: functional, cell-based; details: dose 10-20 µM
Summary of the method: (§1)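 Cells exposed 48 h (DMSO vehicle control); trypsinized, lysed in RIPA with phosphatase/protease inhibitors; 20 μg protein on SDS-PAGE, blotted, blocked 5% milk 1 h; primary antibodies 1:1000 overnight at 4 °C, GAPDH 1:10000 as loading control; HRP secondary 1:1000–1:5000; ECL detection.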

[3] = tested on: SK-BR-3; experiment: Induction of apoptosis in human SK-BR-3 cells assessed as necrotic cells at 20 uM incubated for 36 hrs by Annexin V/PI staining based flow cytometry (reference value: 1.89 %); assay type: functional
[4] = biological target: Heat shock protein HSP90 (Homo sapiens, UniProt P07900+P08238); experiment: Inhibition of HSP90 in human SK-BR-3 cells assessed as decrease in phosphorylated AKT level at 5 to 20 uM incubated for 48 hrs by Western blot analysis; assay type: cell-based; details: dose 5-20 µM
Summary of the method: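 MCF-7 or SKBr3 cells were exposed for 48 h, then trypsinised, PBS-washed and lysed in RIPA buffer with phosphatase and protease inhibitors. Cleared lysate (14 000 rpm, 4 °C, 15 min) was BCA-quantified, and 20 µg protein was run on SDS-PAGE and blotted. Blots were blocked in 5% milk, incubated with primary antibodies (1:1000) overnight at 4 °C, then HRP secondary, and developed by ECL. GAPDH (1:10000) was the loading control.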

[5] = Thermal stability of compound in boiling toluene at 120 degreeC assessed as time taken for compound decomposition at 1 mg/ml by HPLC analysis; assay type: physicochemical; details: read-out: T50
[6] = tested on: SK-BR-3; experiment: Induction of apoptosis in human SK-BR-3 cells assessed as necrotic cells at 5 uM incubated for 36 hrs by Annexin V/PI staining based flow cytometry (reference value: 1.89 %); assay type: functional
[7] = tested on: SK-BR-3; experiment: Effect on HSP70 level in human SK-BR-3 cells at 5 to 20 uM incubated for 48 hrs by Western blot analysis; assay type: functional, cell-based; details: dose 5-20 µM; summary of the method: as §1
[8] = tested on: MCF7; experiment: Induction of apoptosis in human MCF7 cells assessed as late apoptotic cells at 10 uM incubated for 36 hrs by Annexin V/PI staining based flow cytometry (reference value: 6.02 %); assay type: functional
[9] = tested on: MCF7; experiment: Induction of apoptosis in human MCF7 cells assessed as early apoptotic cells at 5 uM incubated for 36 hrs by Annexin V/PI staining based flow cytometry (reference value: 1.13 %); assay type: functional
[10] = tested on: MCF7; experiment: Induction of apoptosis in human MCF7 cells assessed as viable cells at 20 uM incubated for 36 hrs by Annexin V/PI staining based flow cytometry (reference value: 90.5 %); assay type: functional; details: read-out: Activity

## CN1CCN(/C=C/C(=O)/C=C/c2cccc(O[Si](C)(C)C(C)(C)C)c2)CC1
[1]
  Activity: 1.7%
[2]
  Activity: Active
[3]
  Activity: 3.13%
[4]
  inhibition: Active
[5]
  half-life at 1 mg/ml: > 12 h
[6]
  Activity: 1.81%
[7]
  Activity: inactive
[8]
  Activity: 21.7%
[9]
  Activity: 1.58%
[10]
  viability at 20 µM: 51.7%
